Active and inactive are the calls of the source. The rule behind the calls is not given here. *1 amine or outer side, *2 acyl side, *3 side chain or, on linkers, in order; H or OH if unused. Where a SMILES comes first, the peptide text is derived from it. [ ]: non-standard residue; d: D form. X1 = O=C([C@H](N[*:1])[C@H](OCc1ccccc1)c1ccccc1)[*:2]; NMeV = CN[C@H](C(=O)O)C(C)C
What was measured:
[1] = Inhibition of binding of recombinant HSP90 to his-tagged HER2 up to 10 uM by Western blotting analysis
[2] = Inhibition of binding of recombinant HSP90 to his-tagged Akt up to 10 uM by Western blotting analysis
HCT-116 [3] = assay: Induction of apoptosis in human HCT116 cells assessed as PARP cleavage at 50 uM after 24 hrs by Western blotting analysis; assay type: functional
Outline: (§1)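 HCT116 cells treated 24 hrs with compound at 0–50 µM; cell lysates analyzed by Western blot for full-length PARP (~113 kDa) and cleaved fragments, full-length PARP quantified relative to untreated cells.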

HCT-116 [4] = assay: Induction of apoptosis in human HCT116 cells assessed as PARP cleavage after 24 hrs by Western blotting analysis; assay type: functional, cell-based; outline: as §1
[5] = biological target: T1, Heat shock protein HSP90 (Homo sapiens) (UniProt P07900+P08238); assay: Binding affinity to HSP90 in human HCT116 cells assessed as increase in staining intensity in cytosol at 5 uM after 72 hrs by immunofluorescence staining analysis; assay type: cell-based; settings: HCT-116
Outline: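 HCT116 colon cancer cells treated 72 hours (DMSO as vehicle control, 17-AAG as reference Hsp90 inhibitor); Hsp90 visualized by immunofluorescence with a polyclonal anti-Hsp90 antibody, cytosolic staining intensity compared with DMSO-treated cells.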

[6] = Competitive binding affinity to N-middle domain of HSP90 expressed in BL21(DE)3 Escherichia coli cells after 1 hr by immunoblotting analysis in the presence of 2-chlorobenzyl 4-((2R,5S,8S,11S,14R)-11,14-dibenzyl-8-isobutyl-5-isopropyl-13-methyl-3,6,9,12,15-pentaoxo-1,4,7,10,13-pentaazacyclopentadecan-2-yl)butylcarbamate
[7] = biological target: T1, Heat shock protein HSP90 (Homo sapiens); assay: Binding affinity to HSP90 in human HCT116 cell lysates at 0.6 uM after 1 hr by Western blot based pull down assay; assay type: protein assay; settings: HCT-116
Outline: (§2)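 Biotinylated probe incubated with HCT116 cell lysate; neutravidin-agarose beads added to capture probe with bound proteins, beads washed ten times, proteins eluted in sample buffer and resolved by gel/Western blot. Controls: PEGylated biotin linker alone and DMSO.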

[8] = Binding affinity to N-middle domain of HSP90 expressed in BL21(DE)3 Escherichia coli cells at 5 uM after 2 hrs by Western blotting method based pull down assay
[9] = biological target: Glyceraldehyde-3-phosphate dehydrogenase (Homo sapiens) (UniProt P04406); assay: Binding affinity to glyceraldehyde-3-phosphate dehydrogenase in human HCT116 cell lysates at 0.6 uM after 1 hr using coomassie blue staining by SDS-PAGE based pull down assay; settings: HCT-116; outline: as §2
HCT-116 [10] = assay: Binding affinity to beta tubulin in human HCT116 cell lysates at 0.6 uM after 1 hr using coomassie blue staining by SDS-PAGE based pull down assay; assay type: cell-free; outline: as §2
HCT-116 [11] = assay: Binding affinity to actin in human HCT116 cell lysates at 0.6 uM after 1 hr using coomassie blue staining by SDS-PAGE based pull down assay; assay type: cell-free; outline: as §2
[12] = biological target: T1, Heat shock protein HSP90 (Homo sapiens); assay: Binding affinity to HSP90 in human HCT116 cell lysates at 0.6 uM after 1 hr using coomassie blue staining by SDS-PAGE based pull down assay; assay type: protein assay; settings: HCT-116; outline: as §2
Myosin-9 (Homo sapiens) = Myosin-9 (Homo sapiens) (UniProt P35579); assay: Binding affinity to myosin-9 in human HCT116 cell lysates at 0.6 uM after 1 hr using coomassie blue staining by SDS-PAGE based pull down assay; settings: HCT-116; outline: as §2
Sequence of Myosin-9 (Homo sapiens) (P35579 whole entry): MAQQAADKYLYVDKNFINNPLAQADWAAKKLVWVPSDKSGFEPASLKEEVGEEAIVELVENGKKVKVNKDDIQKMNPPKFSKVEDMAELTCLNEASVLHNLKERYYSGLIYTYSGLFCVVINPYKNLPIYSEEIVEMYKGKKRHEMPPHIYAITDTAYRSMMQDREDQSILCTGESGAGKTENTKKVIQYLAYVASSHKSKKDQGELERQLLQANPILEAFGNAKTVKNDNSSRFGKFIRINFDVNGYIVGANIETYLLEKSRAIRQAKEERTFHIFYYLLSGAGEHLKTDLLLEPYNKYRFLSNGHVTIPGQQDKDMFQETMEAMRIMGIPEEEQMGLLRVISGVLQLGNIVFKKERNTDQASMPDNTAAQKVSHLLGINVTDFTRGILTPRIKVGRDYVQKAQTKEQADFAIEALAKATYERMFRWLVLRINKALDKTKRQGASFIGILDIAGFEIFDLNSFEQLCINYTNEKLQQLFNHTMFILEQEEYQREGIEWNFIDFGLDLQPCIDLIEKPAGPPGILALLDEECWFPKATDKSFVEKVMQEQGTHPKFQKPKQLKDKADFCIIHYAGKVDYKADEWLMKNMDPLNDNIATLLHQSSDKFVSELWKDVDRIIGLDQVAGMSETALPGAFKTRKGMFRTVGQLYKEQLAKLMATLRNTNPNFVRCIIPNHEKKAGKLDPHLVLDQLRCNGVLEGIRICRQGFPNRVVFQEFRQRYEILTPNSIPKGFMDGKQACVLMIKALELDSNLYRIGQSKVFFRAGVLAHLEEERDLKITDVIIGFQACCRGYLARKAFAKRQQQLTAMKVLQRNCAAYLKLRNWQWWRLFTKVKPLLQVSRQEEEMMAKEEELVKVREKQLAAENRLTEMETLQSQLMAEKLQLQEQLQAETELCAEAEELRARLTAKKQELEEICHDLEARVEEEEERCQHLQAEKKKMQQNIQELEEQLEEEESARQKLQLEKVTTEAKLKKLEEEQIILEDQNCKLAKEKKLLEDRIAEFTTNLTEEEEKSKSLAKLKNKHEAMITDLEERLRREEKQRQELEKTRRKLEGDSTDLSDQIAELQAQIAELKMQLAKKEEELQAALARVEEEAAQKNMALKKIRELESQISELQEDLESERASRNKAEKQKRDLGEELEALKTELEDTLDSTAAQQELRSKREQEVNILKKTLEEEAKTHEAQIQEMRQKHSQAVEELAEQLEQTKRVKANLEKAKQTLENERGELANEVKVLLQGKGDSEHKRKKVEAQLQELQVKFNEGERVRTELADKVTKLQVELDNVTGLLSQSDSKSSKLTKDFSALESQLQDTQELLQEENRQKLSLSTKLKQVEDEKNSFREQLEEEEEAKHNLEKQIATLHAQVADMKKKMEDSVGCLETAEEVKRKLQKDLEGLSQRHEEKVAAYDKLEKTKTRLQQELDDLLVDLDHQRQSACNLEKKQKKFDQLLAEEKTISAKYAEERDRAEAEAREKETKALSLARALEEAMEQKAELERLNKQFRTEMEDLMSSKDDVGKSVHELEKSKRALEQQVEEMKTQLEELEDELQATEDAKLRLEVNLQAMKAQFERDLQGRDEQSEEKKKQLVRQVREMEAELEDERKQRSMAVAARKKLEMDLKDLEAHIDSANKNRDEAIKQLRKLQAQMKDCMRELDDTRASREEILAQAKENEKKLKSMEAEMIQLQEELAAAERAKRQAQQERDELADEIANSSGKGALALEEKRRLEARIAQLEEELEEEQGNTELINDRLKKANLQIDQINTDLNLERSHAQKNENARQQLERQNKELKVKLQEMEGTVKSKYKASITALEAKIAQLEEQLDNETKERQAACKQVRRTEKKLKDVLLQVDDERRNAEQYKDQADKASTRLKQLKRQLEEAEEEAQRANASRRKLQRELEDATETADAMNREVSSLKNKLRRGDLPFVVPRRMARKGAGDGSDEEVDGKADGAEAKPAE

Sequence of Glyceraldehyde-3-phosphate dehydrogenase (Homo sapiens) (P04406 2-335 limits assumed): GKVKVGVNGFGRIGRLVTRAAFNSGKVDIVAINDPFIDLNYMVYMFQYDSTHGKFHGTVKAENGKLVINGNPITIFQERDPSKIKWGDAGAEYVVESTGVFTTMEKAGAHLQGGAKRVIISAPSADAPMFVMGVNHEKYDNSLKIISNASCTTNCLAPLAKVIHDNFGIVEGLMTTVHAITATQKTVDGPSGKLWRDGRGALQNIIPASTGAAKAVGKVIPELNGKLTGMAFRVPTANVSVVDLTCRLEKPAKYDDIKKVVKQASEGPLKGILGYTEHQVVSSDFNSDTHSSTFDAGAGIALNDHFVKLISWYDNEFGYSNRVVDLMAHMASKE

Row | inhibition [1] | inhibition [2] | Activity [5] | IC50 [6] | Activity [7] | Activity [9] | Activity [12] | Activity (Myosin-9 (Homo sapiens)) | SMILES | Activity (HCT-116 [3]) | Activity (HCT-116 [4]) | Activity [8] | Activity (HCT-116 [10]) | Activity (HCT-116 [11])
1 | inactive | inactive | Active | 6.2 µM |  |  |  |  | CC(C)C[C@@H]1NC(=O)[C@H](C(C)C)NC(=O)[C@@H](CCCCNC(=O)OCc2ccccc2Cl)NC(=O)[C@@H](Cc2ccccc2)N(C)C(=O)[C@H](Cc2ccccc2)NC1=O | 48% | Dose-dependent effect |  |  | 
2 |  |  |  |  | Active | Active | Active | Active | CC(C)C[C@@H]1NC(=O)[C@H](CCCCNC(=O)CCOCCOCCOCCOCCNC(=O)CCCC[C@@H]2SC[C@@H]3NC(=O)N[C@@H]32)NC(=O)[C@@H](CCCCNC(=O)OCc2ccccc2Cl)NC(=O)[C@@H](Cc2ccccc2)N(C)C(=O)[C@H](Cc2ccccc2)NC1=O |  |  | Active | Active | Active
3 |  |  |  |  | inactive | inactive | inactive | inactive | CC(C)[C@@H]1NC(=O)[C@@H](CCCCNC(=O)OCc2ccccc2Cl)NC(=O)[C@@H](Cc2ccccc2)N(C)C(=O)[C@H](Cc2ccccc2)NC(=O)[C@H](CCCCNC(=O)CCOCCOCCOCCOCCNC(=O)CCCC[C@@H]2SC[C@@H]3NC(=O)N[C@@H]32)NC1=O |  |  |  | inactive | inactive
4 |  |  | Active | 1.9 µM |  |  |  |  | CC(C)C[C@@H]1NC(=O)[C@H](C(C)C)N(C)C(=O)[C@@H](CC(C)C)NC(=O)[C@@H](Cc2ccccc2)NC(=O)[C@@H]([C@H](OCc2ccccc2)c2ccccc2)NC1=O (cyclo(L[X1][dF][dL][NMeV])) |  |  |  |  | 
